Data set [1] deals with Pseudomonas aeruginosa. The data set is described as follows: Photobactericidal activity against Pseudomonas aeruginosa assessed as live bacterial cells with membrane integrity loss at 1 uM incubated for 30 mins followed by 1 washing by propidium iodide staining based flow cytometry. Type of data set: functional. In outline:
(§1)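 Bacteria were incubated with 1 µM conjugate for 30 min at 37 °C, washed with saline, then stained with propidium iodide (0.01 mg/mL) to assess viability. Samples were analysed by flow cytometry. Q1 is the PI-positive (permeable membrane) population; Q2 is double positive for PI and photosensitizer fluorescence.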
In general terms: A flow cytometer gives signals particle by particle.

Data set [2] deals with Pseudomonas aeruginosa. The data set is described as follows: Photobactericidal activity against Pseudomonas aeruginosa pretreated for 30 mins followed by compound wash out with subsequent irradiation with white light at 4.83 mW/cm2. Type of data set: functional, organism-based. In outline:
(§2)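 Bacteria were pre-incubated with conjugate in 1X PBS (P. aeruginosa at 1 µM), then washed three times with PBS. They were irradiated with white LED light (4.83 mW/cm²; 7 J/cm² corresponds to 24 min) at 37 °C. Survival, as % of initial density, was plotted against cumulative light fluence.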

For data set [3], the system named is Pseudomonas aeruginosa. Description: Photobactericidal activity against Pseudomonas aeruginosa assessed as PI-positive and PS-positive cell population at 1 uM incubated for 30 mins followed by 1 washing by propidium iodide staining based flow cytometry. Type of data set: functional. In outline:
as §1

For data set [4], the system named is Pseudomonas aeruginosa. The data set is described as follows: Photobactericidal activity against Pseudomonas aeruginosa CIP76110 irradiated with white light at 4.83 mW/cm2 for 20 hrs. The note with it: CIP76110, light or radiation study. Type of data set: functional. In outline:
(§3)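 Minimal bactericidal concentration (MBC) was determined in tryptic soy medium with log-phase bacteria at 37 °C. Plates were either kept in the dark or given 20 h of white light at 4.83 mW/cm². MBC was taken as the concentration killing 99.99% of bacteria, i.e. a 4-log reduction versus the untreated control.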

For data set [5], the system named is Escherichia coli. Description: Bactericidal activity against Escherichia coli CIP54.8T incubated for 30 mins under dark conditions. Type of data set: organism-based. The note with it: 0.5 h. In outline:
as §3

Data set [6] deals with Pseudomonas aeruginosa. The data set is described as follows: Bactericidal activity against Pseudomonas aeruginosa CIP76110 incubated for 30 mins under dark conditions. Particulars: 0.5 h. Type of data set: organism-based. In outline: as §3
For data set [7], the system named is Escherichia coli. The data set is described as follows: Photobactericidal activity against Escherichia coli pretreated for 30 mins followed by compound wash out with subsequent irradiation with white light at 4.83 mW/cm2. The class given is functional, organism-based. In outline:
as §2

The subject of data set [8] is Escherichia coli. Description: Photobactericidal activity against Escherichia coli CIP54.8T irradiated with white light at 4.83 mW/cm2 for 20 hrs. Type of data set: functional. The note with it: light or radiation study. In outline:
as §3

For data set [9], the system named is Staphylococcus aureus. Description: Photobactericidal activity against Staphylococcus aureus at 1 uM after 30 mins by confocal laser scanning microscopy. Type of data set: functional, organism-based. In outline: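 S. aureus inoculum was suspended in 1 µM conjugate for 30 min at 37 °C, washed three times with PBS, and imaged by confocal laser scanning microscopy at 100X to visualise bacteria-associated fluorescence.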

Data set [10] concerns Staphylococcus aureus. Description: Photobactericidal activity against Staphylococcus aureus pretreated for 30 mins followed by compound wash out with subsequent irradiation with white light at 4.83 mW/cm2. The class given is functional, organism-based. In outline: as §2
Data set [11] relates to NHDF. Description: Cytotoxicity against human NHDF cells assessed as reduction in cell viability at 5 to 5000 nM incubated under dark conditions for 2 hrs measured after 24 hrs by MTT assay. Type of data set: cell-based. Particulars: 5 µM. A general note: Formazan colour is commonly taken as a measure of viable cells.
Data set [12] concerns Staphylococcus aureus. Description: Photobactericidal activity against Staphylococcus aureus CIP76.25 irradiated with white light at 4.83 mW/cm2 for 20 hrs. The note with it: CIP76.25, light or radiation study. Type of data set: functional. In outline: as §3
In data set [13] the test system is NHDF. Description: Cytotoxicity against human NHDF cells assessed as reduction in cell viability at 5 to 5000 nM irradiated with white light at 4.83 mW/cm2 for 2 hrs measured after 24 hrs by MTT assay. Type of data set: cell-based. Particulars: 5 µM.

Converted amounts (≈) assume the structure as drawn. The source made the active and inactive calls. The calls are words filed in the database; no cut-off is given here.

For the molecule `CCCCCCCC(=O)N[C@@H](CSC1CC(=O)N(CCCCCC(=O)Nc2ccc(-c3c4nc(c(-c5cc[n+](C)cc5)c5ccc([nH]5)c(-c5cc[n+](C)cc5)c5nc(c(-c6cc[n+](C)cc6)c6ccc3[nH]6)C=C5)C=C4)cc2)C1=O)C(=O)N[C@H](C(=O)N[C@@H](CCN)C(=O)N[C@H]1CCNC(=O)[C@H]([C@@H](C)O)NC(=O)[C@H](CCN)NC(=O)[C@H](CCN)NC(=O)[C@H](CC(C)C)NC(=O)[C@@H](Cc2ccccc2)NC(=O)[C@H](CCN)NC1=O)[C@@H](C)O.[I-].[I-].[I-]` (some centres not stated), the Activity is 80% with Pseudomonas aeruginosa [1], 80% with Pseudomonas aeruginosa [3], “Non-Toxic” in the data set on NHDF [11] and “Non-Toxic” in the data set with NHDF [13]. The result in the data set on Pseudomonas aeruginosa [2], in the data set with Escherichia coli [7], in the data set with Staphylococcus aureus [9] and in the data set on Staphylococcus aureus [10] was Active. For the same molecule, the MBC is 2.5 µM in the data set on Pseudomonas aeruginosa [4]; 1.2 to 5 µM with Escherichia coli [5]; 10 µM in the data set on Pseudomonas aeruginosa [6]; 0.5 µM with Escherichia coli [8]; 0.8 µM with Staphylococcus aureus [12].

`CCCCCCCC(=O)N[C@@H](CS)C(=O)N[C@H](C(=O)N[C@@H](CCCCN)C(=O)N[C@H]1CCNC(=O)[C@H]([C@@H](C)O)NC(=O)[C@H](CCCCN)NC(=O)[C@H](CCCCN)NC(=O)[C@H](CC(C)C)NC(=O)[C@@H](Cc2ccccc2)NC(=O)[C@H](CCCCN)NC1=O)[C@@H](C)O`: the MBC against Pseudomonas aeruginosa [4] was greater than 100 µM; with Escherichia coli [5] it was 50 µM (≈ 65.2 µg/mL); against Pseudomonas aeruginosa [6], greater than 100 µM; in the data set with Escherichia coli [8], 50 µM (≈ 65.2 µg/mL).
